Data on one compound can be found in ChEMBL document CHEMBL3352316, “Optimization of physicochemical properties and safety profile of novel bacterial topoisomerase type II inhibitors (NBTIs) with activity against Pseudomonas aeruginosa” (Bioorg Med Chem, 2014).

A short description of test [1]: Ratio of fAUC to MIC in Pseudomonas aeruginosa PAO1 in neutropenic mouse thigh infection model at 150 mg/kg/day, ip bid q12h starting 2 h post infection. Particulars: route intraperitoneal.
For the next test, the system named is Pseudomonas aeruginosa. Kind of test: Antimicrobial activity against Pseudomonas aeruginosa PAO1 in neutropenic mouse thigh infection model assessed as log reduction in CFU at 100 mg/kg/day, ip bid q12 regime starting 2 hrs after infection measured 24 hrs post start of treatment relative to control. It counts as functional. The following applies: route intraperitoneal. In outline:
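CD-1 mice made neutropenic with intraperitoneal cyclophosphamide 4 days (150 mg/kg) and 1 day (100 mg/kg) before thigh infection with P. aeruginosa PAO1, target inoculum 5 × 10⁵ CFU. Groups of five dosed ip in 5% dextrose with lactic acid pH 5.0. Vehicle-only group included. Thighs removed 24 h after treatment start, weighed, homogenized and plated on tryptic soy agar, 37 °C overnight. Log CFU/g reduction is relative to starting inoculum.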

As to `N[C@@H](Cn1c(=O)cnc2ccc(F)cc21)[C@H]1CC[C@H](NCc2ncc3c(n2)NC(=O)CO3)CC1`, the fAUC/MIC in test [1] was 16. Further, in the test on Pseudomonas aeruginosa, the FC came out at 0.2.
